Results on 13 molecules are retold here after ChEMBL document CHEMBL1157103, “Structure and anti-TB activity of trachylobanes from the liverwort Jungermannia exsertifolia ssp. cordifolia” (2010).

Each structure is given as a SMILES string. Values after ≈ are worked out from the molar mass of the structure shown.

In general, MIC90 refers to the lowest concentration that inhibits either 90% of growth or 90% of the strains tested, depending on the study. The low end stands for higher susceptibility, the high end for lower susceptibility.

In the experiment the test system is Mycobacterium tuberculosis. Description: Antituberculosis activity against Mycobacterium tuberculosis H37Rv ATCC 27294 after 7 to 10 days by microplate alamar blue assay. Format: functional. In outline:
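Microdilution in 96-well format. Test materials were incubated with virulent M. tuberculosis H37Rv for 7–10 days at 0.1 to 128 μg/mL. Growth was read fluorometrically with Alamar Blue. MIC90 and percent inhibition were calculated against a 1:10 dilution of the inoculum. Rifampin served as the positive control and DMSO as the negative control.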
(The colour change of resazurin is a common sign of viable cells or microbes.)

On to `CC1(C)CCC[C@]2(C)[C@@H]1CC[C@@]13C[C@@H]4[C@@H](C[C@H]12)[C@]4(CO)C3`, for which the MIC90 was determined as 446 µM (≈ 129 µg/mL). To `CC(=O)O[C@@H]1CC[C@@]2(C)[C@@H]3C[C@@H]4[C@H]5C[C@@]3(CC[C@@H]2[C@]1(C)C=O)C[C@@]45C` belongs greater than 371 µM; to `CC1(C)C(=O)CC[C@@]2(C)[C@@H]3C[C@@H]4[C@@H]5C[C@@]3(CC[C@@H]12)C[C@@]45C`, 173 µM (≈ 49.6 µg/mL); to `CC1(C)[C@H](O)CC[C@]2(C)[C@@H]1CC[C@@]13C[C@@H]4[C@@H](C[C@H]12)[C@]4(C)C3`, 212 µM (≈ 61.2 µg/mL).

The molecule `CC1(C)[C@H](O)CC[C@]2(C)[C@@H]1CC[C@@]13C[C@@H]4[C@@H](C[C@H]12)[C@]4(C(=O)O)C3` came in with an MIC90 greater than 402 µM. To `CC(=O)O[C@@H]1CC[C@]2(C)[C@H](CC[C@@]34C[C@@H]5[C@@H](C[C@H]32)[C@]5(C)C4)[C@@]1(C)CO` belongs greater than 370 µM; to `CC(=O)OC[C@@]1(C(=O)O)[C@H](OC(C)=O)CC[C@@]2(C)[C@@H]3C[C@@H]4[C@H]5C[C@@]3(CC[C@@H]21)C[C@@]45C`, greater than 306 µM.

Turning to `CC(=O)OC[C@]1(C)[C@H]2CC[C@@]34C[C@@H]5[C@@H](C[C@H]3[C@]2(C)CC[C@H]1O)[C@]5(C)C4`, the MIC90 is greater than 370 µM.

The molecule `CC(=O)O[C@@H]1CC[C@]2(C)[C@H](CC[C@@]34C[C@@H]5[C@@H](C[C@H]32)[C@]5(C)C4)C1(C)C` returned an MIC90 of 337 µM (≈ 111 µg/mL). Then `CC(=O)O[C@@H]1CC[C@@]2(C)[C@@H]3C[C@@H]4[C@H]5C[C@@]3(CC[C@@H]2[C@@]1(C)C=O)C[C@@]45C`, with greater than 371 µM. `CC1(C)CCC[C@]2(C)[C@@H]1CC[C@@]13C[C@@H]4[C@@H](C[C@H]12)[C@]4(C=O)C3`: the MIC90 was 85 µM (≈ 24.3 µg/mL). To `CC(=O)O[C@@H]1CC[C@]2(C)[C@H](CC[C@@]34C[C@@H]5[C@@H](C[C@H]32)[C@]5(C)C4)[C@]1(C)CO` belongs 171 µM (≈ 59.3 µg/mL); to `CO[C@H]1/C=C/O[C@@]2(C)Oc3c(C)c(O)c4c(O)c(c(/C=N/N5CCN(C)CC5)c(O)c4c3C2=O)NC(=O)/C(C)=C\C=C\[C@H](C)[C@H](O)[C@@H](C)[C@@H](O)[C@@H](C)[C@H](OC(C)=O)[C@@H]1C` [RIFAMPIN], less than 0.15 µM.
